The test system of experiment [1] is SH-SY5Y. In words: Inhibition of class 1 HDAC in human SH-SY5Y cells assessed as increase in acetylation of histone H3 at 0.1 to 1 uM after 24 hrs by Western blot analysis. The class given is cell-based. A digest of the protocol:
(§1)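 SH-SY5Y cells in MEM with 10% FBS at 37 °C, 5% CO2, treated 24 h at 0.1–1 µM. Lysates in HEPES/Triton buffer; 20 µg protein run on SDS-PAGE and immunoblotted for acetyl-α-tubulin, α-tubulin, acetyl-histone H3 and histone H3 with ECL detection.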
For orientation: Immunoblotting shows a protein as a band on a membrane.

The target of experiment [2] is T1, Protein deacetylase HDAC6 (Homo sapiens) (UniProt Q9UBN7).
T1 sequence (whole entry): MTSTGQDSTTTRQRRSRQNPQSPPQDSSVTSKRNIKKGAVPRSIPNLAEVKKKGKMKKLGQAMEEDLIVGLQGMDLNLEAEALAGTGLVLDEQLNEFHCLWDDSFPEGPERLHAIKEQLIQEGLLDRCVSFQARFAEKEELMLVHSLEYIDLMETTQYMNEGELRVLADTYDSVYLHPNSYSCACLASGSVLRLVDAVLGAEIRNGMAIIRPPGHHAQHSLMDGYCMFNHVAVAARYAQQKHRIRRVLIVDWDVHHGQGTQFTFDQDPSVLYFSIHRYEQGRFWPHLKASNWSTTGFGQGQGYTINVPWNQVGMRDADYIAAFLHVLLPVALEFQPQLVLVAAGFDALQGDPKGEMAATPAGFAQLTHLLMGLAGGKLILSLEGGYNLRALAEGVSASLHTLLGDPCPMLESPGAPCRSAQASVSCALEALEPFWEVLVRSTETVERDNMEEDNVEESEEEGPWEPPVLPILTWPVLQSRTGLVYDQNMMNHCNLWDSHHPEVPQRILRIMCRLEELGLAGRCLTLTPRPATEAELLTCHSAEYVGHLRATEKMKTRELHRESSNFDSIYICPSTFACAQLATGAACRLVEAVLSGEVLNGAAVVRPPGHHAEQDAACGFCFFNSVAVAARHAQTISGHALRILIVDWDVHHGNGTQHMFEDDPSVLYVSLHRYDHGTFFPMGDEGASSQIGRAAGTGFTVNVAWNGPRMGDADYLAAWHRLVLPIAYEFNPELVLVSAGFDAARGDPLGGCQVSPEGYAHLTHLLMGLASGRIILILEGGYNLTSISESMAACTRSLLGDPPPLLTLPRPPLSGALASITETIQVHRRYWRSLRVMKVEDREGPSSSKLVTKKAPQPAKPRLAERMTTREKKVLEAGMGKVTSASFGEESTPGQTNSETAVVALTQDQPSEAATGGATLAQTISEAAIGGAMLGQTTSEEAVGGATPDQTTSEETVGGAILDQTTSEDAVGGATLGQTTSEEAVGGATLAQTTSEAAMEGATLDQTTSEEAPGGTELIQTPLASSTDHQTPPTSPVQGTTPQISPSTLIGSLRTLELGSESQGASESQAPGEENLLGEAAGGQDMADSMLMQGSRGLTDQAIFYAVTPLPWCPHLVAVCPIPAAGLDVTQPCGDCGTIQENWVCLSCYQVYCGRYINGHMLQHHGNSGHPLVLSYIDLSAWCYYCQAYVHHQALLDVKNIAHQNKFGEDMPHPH
The experiment in a line: Inhibition of HDAC6 in human SH-SY5Y cells assessed as increase in acetylation of alpha-tubulin at 0.1 to 1 uM after 24 hrs by Western blot analysis. The class given is cell-based. A digest of the protocol: as §1

For experiment [3], the target named is Histone deacetylase 1 (Homo sapiens, UniProt Q13547). In words: Inhibition of human HDAC1 using RHKKAc peptide as substrate.
Experiment [4] concerns the target Histone deacetylase 3 (Homo sapiens, UniProt O15379).
Experiment [5] has as its target T2, Polyamine deacetylase HDAC10 (Homo sapiens, UniProt Q969S8).
T2 sequence (Q969S8 whole entry): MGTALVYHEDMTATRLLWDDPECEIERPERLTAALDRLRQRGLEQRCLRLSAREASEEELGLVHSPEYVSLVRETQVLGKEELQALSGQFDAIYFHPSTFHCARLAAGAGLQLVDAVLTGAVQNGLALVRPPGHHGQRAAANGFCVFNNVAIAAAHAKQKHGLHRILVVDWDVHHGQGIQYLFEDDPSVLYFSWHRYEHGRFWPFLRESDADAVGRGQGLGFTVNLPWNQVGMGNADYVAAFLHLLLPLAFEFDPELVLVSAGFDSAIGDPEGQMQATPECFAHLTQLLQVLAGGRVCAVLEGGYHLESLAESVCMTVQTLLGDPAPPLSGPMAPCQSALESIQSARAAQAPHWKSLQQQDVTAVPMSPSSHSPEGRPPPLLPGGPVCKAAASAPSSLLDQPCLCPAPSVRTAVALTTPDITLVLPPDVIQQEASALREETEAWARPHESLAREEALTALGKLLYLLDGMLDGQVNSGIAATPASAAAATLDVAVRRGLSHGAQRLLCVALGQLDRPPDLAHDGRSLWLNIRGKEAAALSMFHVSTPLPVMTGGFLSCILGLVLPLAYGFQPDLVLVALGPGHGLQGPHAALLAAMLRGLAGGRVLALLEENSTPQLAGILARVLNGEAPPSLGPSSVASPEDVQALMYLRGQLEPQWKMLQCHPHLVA
In words: Inhibition of human HDAC10 using RHKKAc peptide as substrate.

Experiment [6] is filed under the species Homo sapiens. The experiment in a line: Selectivity index, ratio of IC50 for human HDAC2 to IC50 for human HDAC6.
The species entered for experiment [7] is Homo sapiens. The experiment in a line: Selectivity index, ratio of IC50 for human HDAC10 to IC50 for human HDAC6.
Experiment [8] is filed under the species Homo sapiens. In words: Selectivity index, ratio of IC50 for human HDAC8 to IC50 for human HDAC6.
The target in experiment [9] is T3, Protein deacetylase HDAC6 (Homo sapiens, UniProt Q9UBN7).
T3 sequence (Q9UBN7 whole entry): T1 sequence (whole entry)
In words: Inhibition of human HDAC6 using RHKKAc peptide as substrate.

The target of experiment [10] is T4, Histone deacetylase 8 (Homo sapiens, UniProt Q9BY41).
T4 sequence (Q9BY41 whole entry): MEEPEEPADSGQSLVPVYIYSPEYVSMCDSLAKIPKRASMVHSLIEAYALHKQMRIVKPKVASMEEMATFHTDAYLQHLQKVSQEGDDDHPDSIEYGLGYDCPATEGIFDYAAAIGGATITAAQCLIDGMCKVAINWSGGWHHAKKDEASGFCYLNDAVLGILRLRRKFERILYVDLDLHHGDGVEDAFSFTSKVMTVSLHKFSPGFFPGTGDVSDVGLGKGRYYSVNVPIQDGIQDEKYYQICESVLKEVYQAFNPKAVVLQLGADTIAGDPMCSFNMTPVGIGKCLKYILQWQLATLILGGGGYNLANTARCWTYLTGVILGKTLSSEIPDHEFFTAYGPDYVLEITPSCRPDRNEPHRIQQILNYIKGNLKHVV
In words: Inhibition of human HDAC8 using RHKAcKAc peptide as substrate.

Experiment [11] concerns the target Histone deacetylase 2 (Homo sapiens, UniProt Q92769). In words: Inhibition of human HDAC2 using RHKKAc peptide as substrate.
The species named for experiment [12] is Homo sapiens. The experiment in a line: Selectivity index, ratio of IC50 for human HDAC3 to IC50 for human HDAC6.
The species entered for experiment [13] is Homo sapiens. In words: Selectivity index, ratio of IC50 for human HDAC1 to IC50 for human HDAC6.

Drawing on ChEMBL document CHEMBL4196108, “5-Aroylindoles Act as Selective Histone Deacetylase 6 Inhibitors Ameliorating Alzheimer's Disease Phenotypes” (J Med Chem, 2018), this text covers inhibition, IC50 and Ratio IC50 for three compounds.

Calls of active or inactive are those of the source. The rule behind the calls is not given here.

Chain of Histone deacetylase 3 (O15379 whole entry): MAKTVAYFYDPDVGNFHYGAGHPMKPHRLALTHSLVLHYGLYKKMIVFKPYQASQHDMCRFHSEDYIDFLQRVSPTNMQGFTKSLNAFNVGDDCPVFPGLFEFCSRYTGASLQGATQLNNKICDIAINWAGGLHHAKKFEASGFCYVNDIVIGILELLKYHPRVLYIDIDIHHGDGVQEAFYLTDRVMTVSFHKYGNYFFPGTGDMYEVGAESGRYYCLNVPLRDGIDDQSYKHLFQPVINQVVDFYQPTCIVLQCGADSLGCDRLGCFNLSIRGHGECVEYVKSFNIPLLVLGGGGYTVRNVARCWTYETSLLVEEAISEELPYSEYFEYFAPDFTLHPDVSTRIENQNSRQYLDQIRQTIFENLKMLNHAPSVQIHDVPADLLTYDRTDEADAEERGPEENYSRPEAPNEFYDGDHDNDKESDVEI
Chain of Histone deacetylase 2 (Q92769 whole entry): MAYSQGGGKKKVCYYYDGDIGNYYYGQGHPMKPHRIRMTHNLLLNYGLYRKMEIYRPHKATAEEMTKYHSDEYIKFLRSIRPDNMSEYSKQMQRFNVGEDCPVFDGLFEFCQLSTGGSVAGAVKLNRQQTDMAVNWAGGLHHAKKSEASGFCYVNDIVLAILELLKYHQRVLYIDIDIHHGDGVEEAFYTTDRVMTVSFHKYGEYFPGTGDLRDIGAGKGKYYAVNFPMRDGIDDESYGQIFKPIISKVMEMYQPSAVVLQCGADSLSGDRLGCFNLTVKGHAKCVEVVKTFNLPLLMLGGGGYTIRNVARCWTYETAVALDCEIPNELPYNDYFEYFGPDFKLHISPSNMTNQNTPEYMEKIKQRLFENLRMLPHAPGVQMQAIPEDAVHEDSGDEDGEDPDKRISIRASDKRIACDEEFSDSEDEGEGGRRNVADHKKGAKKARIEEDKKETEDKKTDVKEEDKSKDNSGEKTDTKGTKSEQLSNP
Chain of Histone deacetylase 1 (Q13547 whole entry): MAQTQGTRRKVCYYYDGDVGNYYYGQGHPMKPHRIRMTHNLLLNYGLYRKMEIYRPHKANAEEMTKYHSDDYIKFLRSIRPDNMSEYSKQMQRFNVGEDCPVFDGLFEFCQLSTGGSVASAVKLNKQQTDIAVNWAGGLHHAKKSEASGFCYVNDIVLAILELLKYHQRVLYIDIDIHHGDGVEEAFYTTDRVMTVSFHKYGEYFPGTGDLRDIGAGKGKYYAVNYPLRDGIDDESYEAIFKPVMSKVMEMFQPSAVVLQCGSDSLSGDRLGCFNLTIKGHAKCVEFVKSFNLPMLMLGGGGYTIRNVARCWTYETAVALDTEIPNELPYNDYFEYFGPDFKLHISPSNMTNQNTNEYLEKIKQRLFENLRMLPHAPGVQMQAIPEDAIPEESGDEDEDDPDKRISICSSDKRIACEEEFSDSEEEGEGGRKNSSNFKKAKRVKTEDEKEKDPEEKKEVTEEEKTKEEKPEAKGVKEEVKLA

In the case of `O=C(CCCCCCNC(=O)c1cnc(N(c2ccccc2)c2ccccc2)nc1)NO`, the inhibition entry in experiment [1] and in [2] was “Active” in each case.

As usually defined, the IC50 is the midpoint of a concentration-inhibition curve. Read a low IC50 as inhibition by little substance. In the case of `COc1ccc(C(=O)c2ccc3c(ccn3Cc3ccc(C(=O)NO)cc3)c2)cc1OC`, the IC50 amounted to 2800 nM in experiment [3]; 6050 nM in experiment [4]; 18900 nM in experiment [5]; 15.5 nM in [9]; 756 nM in experiment [10]; 3030 nM in [11]. For the same compound, the Ratio IC50 worked out at 196 in experiment [6]; 1220 in experiment [7]; 48.8 in experiment [8]; 390 in experiment [12]; 181 in experiment [13].

`COc1cccc(C(=O)c2ccc3c(ccn3S(=O)(=O)c3cccc(/C=C/C(=O)NO)c3)c2)c1`: the IC50 in experiment [3] is 1210 nM; in experiment [4] it was 323 nM; in experiment [5] it was 7740 nM; in [9], 1810 nM; in experiment [10], 3530 nM; in experiment [11], 4800 nM. Moreover, the Ratio IC50 in [6] turned out to be 2.7; in experiment [7], 4.3; in [8], 1.9; in experiment [12], 0.2; in [13] it was 0.7.
